According to ChEMBL document CHEMBL1123874, “Polychlorinated biphenyls and related compound interactions with specific binding sites for thyroxine in rat liver nuclear extracts” (J Med Chem, 1987):

Columns and labels:
Rattus norvegicus [1] = species on record: Rattus norvegicus; assay: Number of T4 binding sites in rat liver from TCDD treated rats; assay type: functional
Outline: (§1)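 Male Sprague–Dawley rats (200–250 g), five per group, gavaged with TCDD (0, 12, 25, 37 or 50 µg/kg) in corn oil at 0.1 mL/kg; controls got corn oil. Livers were taken after 9 days and pooled per group. Nuclear extract (10 µg protein, buffer B, pH 7.6) was incubated 2 h at 25 °C with 0.1–2.4 nM [125I]T4. Bound ligand was isolated on Sephadex G-25, specific binding taken as total minus excess-T4, Scatchard analysis, duplicates.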

Rattus norvegicus [2] = assay: Number of T4 binding sites in rat liver from TCDD treated rats at a dose of 12 ug/Kg; assay type: functional; outline: as §1
Rattus norvegicus [3] = assay: Number of T4 binding sites in rat liver from TCDD treated rats at a dose of 25 ug/Kg; assay type: functional; outline: as §1
Rattus norvegicus [4] = assay: Number of T4 binding sites in rat liver from TCDD treated rats at a dose of 37 ug/Kg; assay type: functional; outline: as §1
Rattus norvegicus [5] = assay: Number of T4 binding sites in rat liver from TCDD treated rats at a dose of 50 ug/Kg; assay type: functional; outline: as §1
Rattus norvegicus [6] = species on record: Rattus norvegicus; assay: Body weight (after treatment) was determined; assay type: functional
Outline: (§2)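 Male Sprague–Dawley rats (200–250 g, 6 weeks old), in groups of five, were dosed by gavage with TCDD at 0, 12, 25, 37 or 50 µg/kg body weight in corn oil (0.1 mL/kg). Controls received corn oil alone. Animals were killed by CO2 9 days after dosing.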

Rattus norvegicus [7] = assay: Body weight was determined in TCDD-treated rat at a dose of 12 ug/Kg; assay type: functional; outline: as §2
Rattus norvegicus [8] = assay: Body weight was determined in TCDD-treated rats at a dose of 25 ug/Kg; assay type: functional; outline: as §2
Rattus norvegicus [9] = assay: Body weight was determined in TCDD-treated rats at a dose of 37 ug/Kg; assay type: functional; outline: as §2
Rattus norvegicus [10] = assay: Body weight was determined in TCDD-treated rats at a dose of 50 ug/Kg; assay type: functional; outline: as §2
Rattus norvegicus [11] = assay: Liver weight was determined in TCDD-treated rat at a dose of 12 ug/Kg; assay type: functional; outline: as §2
Rattus norvegicus [12] = assay: Liver weight was determined in TCDD-treated rats at a dose of 25 ug/Kg; assay type: functional; outline: as §2
Rattus norvegicus [13] = assay: Liver weight was determined in TCDD-treated rats at a dose of 37 ug/Kg; assay type: functional; outline: as §2
Rattus norvegicus [14] = assay: Liver weight was determined in TCDD-treated rats at a dose of 50 ug/Kg; assay type: functional; outline: as §2
Rattus norvegicus [15] = species on record: Rattus norvegicus; assay: Liver weight was determined in rats; assay type: functional; outline: as §2
Rattus norvegicus [16] = assay: Serum T4 level was determined in TCDD-treated rat at a dose of 12 ug/Kg; assay type: functional, organism-based; outline: as §2
Rattus norvegicus [17] = assay: Serum T4 level was determined in TCDD-treated rat at a dose of 25 ug/Kg; assay type: functional, organism-based; outline: as §2
Rattus norvegicus [18] = assay: Serum T4 level was determined in TCDD-treated rat at a dose of 37 ug/kg; assay type: functional, organism-based; outline: as §2
Rattus norvegicus [19] = assay: Serum T4 level was determined in TCDD-treated rat at a dose of 50 ug/Kg; assay type: functional, organism-based; outline: as §2
Rattus norvegicus [20] = species on record: Rattus norvegicus; assay: Serum T4 level was determined in rats; assay type: functional, organism-based; outline: as §2
[21] = Binding affinity of [125I]T4 to rat liver nuclear extract (CONTROL); outline: as §1
[22] = Binding affinity of [125I]T4 to rat liver nuclear extract at a dose of 12 ug/Kg; outline: as §1
[23] = Binding affinity of [125I]T4 to rat liver nuclear extract at a dose of 25 ug/Kg; outline: as §1
[24] = Binding affinity of [125I]-T4 to rat liver nuclear extract at a dose of 37 ug/Kg; outline: as §1
[25] = Binding affinity of [125I]T4 to rat liver nuclear extract at a dose of 50 ug/Kg; outline: as §1

With `Clc1cc2c(cc1Cl)Oc1cc(Cl)c(Cl)cc1O2` [2,3,7,8-TETRACHLORODIBENZO-P-DIOXIN] the Activity (Rattus norvegicus [1]) was <3.24 nM/mg, the Activity (Rattus norvegicus [2]) was <4.06 nM/mg and the Activity (Rattus norvegicus [3]) was <4.12 nM/mg. For the same compound, the Activity (Rattus norvegicus [4]) was <8.71 nM/mg, the Activity (Rattus norvegicus [5]) was <6.65 nM/mg and the Weight (Rattus norvegicus [6]) was 302 g. The Weight (Rattus norvegicus [7]) was 293 g, the Weight (Rattus norvegicus [8]) was <273 g and the Weight (Rattus norvegicus [9]) was <274 g. For the same compound, the Weight (Rattus norvegicus [10]) was <271 g, the Weight (Rattus norvegicus [11]) was <18.9 g and the Weight (Rattus norvegicus [12]) was <18.3 g. For the same compound, the Weight (Rattus norvegicus [13]) was <19.3 g, the Weight (Rattus norvegicus [14]) was <19.9 g and the Weight (Rattus norvegicus [15]) was 15.1 g. The Serum T4 (Rattus norvegicus [16]) was < 5.6 µg/dL, the Serum T4 (Rattus norvegicus [17]) was < 4.4 µg/dL and the Serum T4 (Rattus norvegicus [18]) was < 4.1 µg/dL. For the same compound, the Serum T4 (Rattus norvegicus [19]) was < 4.2 µg/dL, the Serum T4 (Rattus norvegicus [20]) was 7.6 µg/dL and the Kd [21] was 0.7 nM. The Kd [22] was 0.48 nM, the Kd [23] was 0.56 nM and the Kd [24] was 0.69 nM. It also gave a Kd [25] of 0.72 nM.
